A selection: hits, their analogues and other compounds. The true share with any hit is near 3%.
Apaf-1 inh – inhibitors of human Apaf-1 apoptosome, primary screen, biochemical, DEVD-Rh110 fluorescence, uHTS | inhibition, % at 20 µM | reconstituted apoptosome caspase-3 activity | Apoptotic protease-activating factor 1 (Homo sapiens), O14727 | 330,000 tested, 0.71% active; active = inhibition of at least 40% at 20 µM
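Material: reconstituted apoptosome with Apaf-1, cytochrome c, caspase-9, procaspase-3, dATP. Technique: Rh110 fluorescence intensity. Buffer or medium: pH 7.5 Hepes buffer with CHAPS, BSA, DTT. Times: 30 min plus 50 min, RT.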
beta cell repl – inducers of MIN6 beta-cell proliferation, primary screen, ATP luminescence, uHTS; 330,000 tested, 0.29% active; proliferation, % at 10 µM; MIN6 cells proliferation, ATPlite luminescence, 48 h; cells starved in 0.2% serum; 100% = growth in 10% serum; AID 2380, 2010;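 active = compounds whose signal lies at least 3.5 SD above the mean of all wells on their plate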
Exocytosis inh – LAMP-1 surface exposure blockers, TALL-104 cells – cell-based, flow cytometry, MLPCN library, primary screen; TALL-104 LAMP-1 surface exposure; cells stimulated with thapsigargin and PMA; 360,000 tested, 0.66% active; inhibition, % at 10 µM;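 active = inhibition above about 55%, limit read from the data; inconclusive = no clear call, values can overlap the other calls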
MPTP block – mitochondrial permeability transition pore inhibitors, primary screen, biochemical, isolated mouse mitochondria, absorbance. Ca2+ swelling absorbance, 30 min. inhibition, % at 10 µM. 360,000 tested, 1.4% active. AID 602449, 2012;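 active = inhibition of 50% or more, scaled per plate between neutral and stimulator controls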
UBC13 inh – UBC13 polyubiquitin chain formation inhibitors, primary screen, biochemical, TR-FRET, uHTS; 330,000 tested, 0.47% active; AID 485273, 2010; inhibition, % at 20 µM; Ubiquitin-conjugating enzyme E2 N (Homo sapiens), P61088; in the data active = inhibition above about 45%, passing the limit was not always enough; inconclusive = no clear call, values can overlap the other calls
Target sequence (P61088 whole entry, looked up): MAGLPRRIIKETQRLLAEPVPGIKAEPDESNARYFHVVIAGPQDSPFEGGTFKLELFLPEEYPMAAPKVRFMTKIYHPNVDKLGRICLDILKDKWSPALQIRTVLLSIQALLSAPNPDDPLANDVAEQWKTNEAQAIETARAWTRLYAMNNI
hiPSC survival – enhancers of single-cell hiPSC survival, primary screen, ATPlite luminescence. 100% = ROCK inhibitor wells, 0% = DMSO. survival enhancement, % at 20 µM. 360,000 tested, 0.044% active. AID 602274, 2012; in the data active = survival enhancement above about 18%;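 also: cells exposed to compounds for 16 hours before the ATP read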
Granule exo CP1 – inhibitors of lytic granule exocytosis, confirmation, TALL-104 cells, flow cytometry, Cherry Pick01; LAMP-1 externalization; stimulated with PMA plus thapsigargin; inhibition, % at 10 µM; shares compounds with Exocytosis inh; 1,500 tested, 11% active; in the data active = inhibition above about 60%
A number is an active result; 0 = inactive; ? = inconclusive; - = not tested or not shown.

SMILES	Apaf-1 inh	beta cell repl	Exocytosis inh	MPTP block	UBC13 inh	hiPSC survival	Granule exo CP1
C#CCOCCOCCOCCNc1nc(N2CCOCC2)nc(N2CCN(C(=O)[C@H](Cc3ccc(O)cc3)n3cc([C@@H](N)C(C)CC)nn3)CC2)n1 (stereo partly drawn)	0	0	0	0	0	0	-
O=C(O)CCCN1C(=O)C2C3CCC(C3)C2C1=O (stereo not drawn)	-	-	0	0	-	0	-
Cc1cccc(C)c1NC(=O)C(c1ccncc1)n1c(=O)c(-c2ccco2)nc2ccccc21 (stereo not drawn)	-	-	0	0	-	-	-
CN(C)CCNC(=O)c1cccc2nc3c(ccc4ccccc43)nc12	-	-	62.1	0	-	0	0
Cc1ccc(Br)cc1S(=O)(=O)N1CCN(c2ccccc2)CC1	0	0	66	0	0	0	0
Cc1ccc(C(CC(=O)N2CCCC2)c2ccccc2)c(O)c1 (stereo not drawn)	0	0	0	0	0	0	-
CCCC(=O)NC1=C(Cl)C(=O)c2ccccc2C1=O	-	-	0	0	-	0	-
COc1ccc(-n2sc3ccccc3c2=O)cc1	-	-	84.2	0	-	0	99.9
COc1ccc(NS(=O)(=O)c2ccc(N3CCCCC3)c(NC(=O)C(C)NC(N)=O)c2)cc1 (stereo not drawn)	0	0	0	0	0	0	-
O=C(CCS(=O)(=O)c1ccccc1)N(CCCN1CCOCC1)c1nc2ccc(F)cc2s1	0	0	58	0	0	0	0
CCN(CC)c1ccc2nc3c4ccccc4c(=O)cc-3oc2c1	0	0	-	-	0	-	-
COc1cc(OC)cc(-c2nnc(Nc3nc4c(F)cccc4s3)o2)c1	0	0	0	0	0	0	-
CN(C)S(=O)(=O)c1ccc(C(=O)NNC(=O)C23CC4CC(CC(C4)C2)C3)cc1	0	0	0	0	0	0	-
Fc1cccc(CNc2ncnc3ccc(-c4ccc5c(c4)OCO5)cc23)c1	0	0	65.0	0	0	0	0
CCN(CC)CCCN=C1N[C@@H](c2cccc(F)c2)C(C(=O)OC)=C(C)N1Cc1ccccc1	0	0	0	0	0	0	-
c1ccc(-c2csc3ncnc(N4CCN(Cc5ccc6c(c5)OCO6)CC4)c23)cc1	0	0	76	0	0	0	0
CN(Cc1cc2ccccc2[nH]c1=O)S(C)(=O)=O	0	0	0	0	0	0	-
COc1ccc(C(=O)N2CCCCC2c2cc(C(=O)Nc3cccc(C#N)c3)no2)cc1 (stereo not drawn)	-	-	0	0	-	0	-
CCOC(=O)c1c(CSc2ccccc2)n(C)c2cc(Br)c(O)c(CN(C)C)c12	0	0	73	0	0	0	107
O=C(O)c1cc(NC(=O)c2ccc(Cl)c([N+](=O)[O-])c2)cc(C(=O)O)c1	0	0	0	0	0	0	-
COc1ccc(OC)c(-c2csc(NC(=O)c3ccc(F)cc3)n2)c1	0	0	80.0	0	0	0	0
O=C(Cc1cccs1)N(Cc1cccs1)C1(C(=O)NC2CCCC2)CCCCC1	0	0	77	0	0	0	0
O=C(Nc1ccc2c(c1)OCO2)C1CCCN(c2nc3ccccc3s2)C1 (stereo not drawn)	0	0	62	0	0	0	0
CCC(=O)N1CCc2cc(S(=O)(=O)CCC(=O)Nc3ccc(F)c(F)c3)ccc21	0	0	0	0	0	0	-
O=C1/C(=C\c2cccs2)Sc2ccc3ccccc3c21	0	0	84.7	0	0	0	0
SMILES	Apaf-1 inh	beta cell repl	Exocytosis inh	MPTP block	UBC13 inh	hiPSC survival	Granule exo CP1
CCOC(=O)C1=CCN(S(=O)(=O)c2ccccc2C)C1c1ccccc1 (stereo not drawn)	-	-	0	0	-	0	-
C=CCOn1c(=O)c(-c2ccc(Cl)cc2)[n+]([O-])c2ccccc21	0	0	0	0	0	0	-
Cc1cc(Nc2cccc(Cl)c2)nc(-c2ccccc2O)n1	0	0	56	0	0	0	0
COc1ccc(OC)c(-c2csc(NC(=O)Cc3ccc(F)cc3)n2)c1	0	0	96.8	0	0	0	0
Cc1cc(CNC(=O)COc2ccccc2)c2ccccc2n1	-	-	0	0	-	0	-
O=C(CN1CCN(C(C(=O)Nc2cc(C(F)(F)F)ccc2Cl)c2ccccc2)CC1)NC1CC1 (stereo not drawn)	-	-	79.8	0	-	0	0
CC[C@]12c3[nH]c4cc(CCC(=O)N(C)C)ccc4c3CCN1C(=O)[C@@H](CC(=O)NCc1ccco1)C[C@@H]2C(=O)N1CCN(C(=O)C2CC2)CC1	0	-	0	0	-	0	-
CCCCCc1c(-c2ccc(OC)cc2)ncn1CCc1ccccc1OC	-	-	67.7	0	-	0	0
Cc1noc(C)c1COc1ccc(C(=O)NCC(c2c(F)cccc2Cl)N(C)C)cc1 (stereo not drawn)	0	0	0	0	0	0	-
O=S1(=O)N[C@H](Cc2ccccc2)COc2cc(N3CCC[C@@H]3CO)ccc21	-	-	0	0	-	0	-
COc1ccc(N(CC(=O)NCCC2=CCCCC2)S(=O)(=O)c2ccccc2)cc1	0	0	62	0	0	0	0
CCCCCCn1c(COc2ccccc2F)nnc1SCC(=O)N1c2ccccc2NC(=O)C1(C)C	0	0	75	0	0	0	0
CC1CCCC(NC(=O)CCN2C(=O)COc3ccccc32)C1C (stereo not drawn)	-	-	0	0	-	0	-
Cc1ccc(-c2csc(/C(C#N)=C/Nc3ccc4c(c3)OCCO4)n2)cc1	0	0	0	0	0	0	-
c1ccc(COc2ccc(-c3cc4nc(NCCCn5ccnc5)ccn4n3)cc2)cc1	-	-	72	0	-	0	99
CCOC(=O)N1CCc2c(sc3c2c(=O)n(-c2ccc(CC)cc2)c(=O)n3CC(=O)NCC2CCCO2)C1 (stereo not drawn)	0	0	0	0	0	0	-
COc1ccc(C(=O)NCCN(C)C)c2nc3ccccc3cc12	-	-	73.2	0	-	0	0
COc1cc(SC)ccc1C(=O)NCCc1c[nH]c2ccccc12	0	0	62.5	0	0	0	0
CCCCC[C@H](C)N1C[C@@H](COCc2ccccc2)Oc2cc(N3CC[C@H](N(C)C)C3)ccc2S1(=O)=O	-	-	75	0	-	0	0
Cn1c(=O)c2cc(NC(=O)NCc3ccc(Cl)cc3Cl)ccc2n1Cc1ccc(F)cc1	-	-	0	0	-	0	-
Cc1cc(OC(C)C(=O)N2CCN(c3ccc(F)cc3)CC2)c2c(C)c(C)c(=O)oc2c1 (stereo not drawn)	0	0	64.1	0	0	0	0
O=C(c1ccco1)N1CCN(C2=NS(=O)(=O)c3ccccc32)CC1	0	0	0	0	0	0	-
Cc1ccc(-c2csc(NC(=O)Cc3ccc(F)cc3)n2)o1	0	0	75.4	0	0	0	0

Assay outcomes: PubChem, several laboratories
